Test results: BindingDB's records for doi:10.1021/np2003066 (The University of Montana, 2011)

The compounds below were run against Interleukin-1 beta (Homo sapiens, UniProt P01584) (assay: Induction of IL-1 beta production in LPS-induced human THP-1 cells by ELISA).
Procedure, shortened: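 THP-1 cells were differentiated with PMA (1 μg/mL) for 24 h, scraped, pelleted and resuspended at 1.0 × 10^6 cells/mL. They were exposed together to test inhibitor, LPS [20 ng/mL] and TiO2 nanowires (100 μg/ml) for 24 h at 37 °C in a CO2 incubator. IL-1β released was measured by DuoSet ELISA, and IC50 was derived from the post-exposure IL-1β levels.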

Interleukin-1 beta, sequence (P01584 117-269 limits assumed): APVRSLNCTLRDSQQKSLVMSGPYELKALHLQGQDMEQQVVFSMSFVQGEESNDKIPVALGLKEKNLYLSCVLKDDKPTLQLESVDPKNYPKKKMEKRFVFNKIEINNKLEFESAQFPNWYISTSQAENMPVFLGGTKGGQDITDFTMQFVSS

Row | SMILES | IC50
1 | C=C1[C@@]2(C)C[C@H]3[C@]4(C)CCC(=O)C(C)(C)[C@H]4CC[C@]3(C)[C@]1(C(=O)OC)C(=O)[C@@](C)(O)C2=O | 15.5 µM
2 | C=C1[C@@]2(C)C[C@H]3[C@]4(C)CCC(=O)OC(C)(C)[C@@H]4CC[C@]3(C)[C@]1(C(=O)OC)C(=O)[C@@](C)(O)C2=O | 34.3 µM
3 | C=C(C)C1=CC[C@@]2(C)[C@@H](C[C@]3(C)C(=C)[C@@]2(C(=O)OC)C(=O)[C@@](C)(O)C3=O)[C@]1(C)CCC(=O)O | 37.8 µM
4 | C=C1[C@@]2(C)C[C@H]3C(C)=C4CC(=O)OC(C)(C)C4=CC[C@]3(C)[C@]1(C(=O)OC)C(=O)[C@@](C)(O)C2=O [BERKELEYDIONE] | 4.4 µM

Now those with a lower IC50, led by results:

Row | IC50 | SMILES
5 | 3.7 µM | C=C1[C@@]2(C)C[C@@H]3[C@](C)(CC=C4C(C)(C)OC(=O)CC[C@]43C)[C@]1(C(=O)OC)C(=O)[C@@](C)(O)C2=O
6 | 2.7 µM | C=C1[C@@]2(C)C[C@H]3[C@]4(C)CC[C@@H](O)C(C)(C)[C@H]4CC[C@]3(C)[C@]1(C(=O)OC)C(=O)[C@@](C)(O)C2=O
7 | 2 µM | CC(=O)N[C@@H](Cc1ccc(O)cc1)C(=O)N[C@H](C(=O)N[C@@H](C)C(=O)N[C@H](C=O)CC(=O)O)C(C)C
